Test results as given in ChEMBL document CHEMBL4376860, “Discovery of Novel Dual Poly(ADP-ribose)polymerase and Phosphoinositide 3-Kinase Inhibitors as a Promising Strategy for Cancer Therapy” (J Med Chem, 2020).
Calls of active or inactive are those of the source. No cut-off for these calls is given here.

Columns and labels:
MDA-MB-231 = assay: Antiproliferative activity against human MDA-MB-231 cells measured after 7 days by Celltiter-glo assay; assay type: functional, cell-based; conditions: MDA-MB-231, 168 h
Outline: (§1)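 Cells maintained in RPMI1640 with 10% FBS at 37 °C, 5% CO2. Seeded the day before dosing, grown 12 h, then exposed to graded compound concentrations for 7 days. CellTiter-Glo reagent added, 10 min at room temperature, luminescence read. Inhibition % = (1-(RLU compound - RLU blank)/(RLU DMSO - RLU blank))×100. IC50 from nonlinear regression, normalized dose-response fit.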

MDA-MB-468 [1] = assay: Antiproliferative activity against human MDA-MB-468 cells measured after 7 days by Celltiter-glo assay; assay type: functional, cell-based; conditions: MDA-MB-468, 168 h; outline: as §1
CAKI-1 = assay: Antiproliferative activity against human CAKI-1 cells measured after 7 days by Celltiter-glo assay; assay type: functional, cell-based; conditions: CAKI-1, 168 h; outline: as §1
DU-145 [2] = assay: Antiproliferative activity against human DU145 cells measured after 7 days by Celltiter-glo assay; assay type: functional, cell-based; conditions: DU-145, 168 h; outline: as §1
MDA-MB-468 [3] = assay: Inhibition of PI3K in human MDA-MB-468 cells assessed as reduction in RAD51 foci formation at 1 uM measured after 72 hrs by DAPI staining based immunofluorescence microscopic analysis; assay type: cell-based
Outline: (§2)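 RAD51 foci in MDA-MB-468 cells on coverslips after 72 h drug exposure. Cells fixed (3% formaldehyde), permeabilized (0.1% Triton X-100), blocked in 10% FBS/PBS, incubated overnight at 4 °C with rabbit anti-RAD51 polyclonal, then secondary antibody plus DAPI. Foci and percent positive cells (>5 foci per cell) counted from about 200 cells. Mean ± SD of three independent experiments.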

MDA-MB-468 [4] = assay: Inhibition of PI3K in human MDA-MB-468 cells assessed as reduction in BRCA1 mRNA level at 1 uM by Trizol reagent-based RT-PCR analysis; assay type: cell-based
Outline: (§3)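 Total RNA from treated MDA-MB-468 cells extracted with TRIzol. BRCA1 or BRCA2 mRNA quantified by real-time PCR with GAPDH as internal control. Results given as fold change relative to the internal control. Mean ± SD of three independent experiments.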

MDA-MB-468 [5] = assay: Induction of apoptosis in human MDA-MB-468 cells assessed as late apoptotic cells at 1 uM measured after 72 hrs by Annexin V-FITC/propidium iodide staining based flow cytometry (reference value: 0.78%); assay type: functional
BXPC-3 = assay: Antiproliferative activity against human BxPC3 cells measured after 7 days by Celltiter-glo assay; assay type: functional, cell-based; conditions: BXPC-3, 168 h; outline: as §1
MDA-MB-468 [6] = assay: Induction of apoptosis in human MDA-MB-468 cells assessed as increase in cleaved PARP level at 1 uM […] by Western blot analysis; assay type: functional, cell-based
MDA-MB-468 [7] = assay: Inhibition of PI3K in human MDA-MB-468 cells assessed as reduction in BRCA2 mRNA level at 1 uM by Trizol reagent-based RT-PCR analysis; assay type: cell-based; outline: as §3
MDA-MB-468 [8] = assay: Induction of DNA damage in human MDA-MB-468 cells at 1 uM measured after 72 hrs by comet assay; assay type: functional, cell-based
Outline: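 MDA-MB-468 cells treated for 72 h, harvested and run in a neutral comet assay. Ethidium bromide staining after electrophoresis. About 200 cell images per group analysed with CASP. DNA damage scored as tail intensity (percentage DNA in tail) and olive tail moment. Mean ± SD of three independent experiments.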

HCT-116 [9] = assay: Antiproliferative activity against human HCT116 cells measured after 7 days by Celltiter-glo assay; assay type: functional, cell-based; conditions: HCT-116, 168 h; outline: as §1
MDA-MB-468 [10] = assay: Induction of apoptosis in human MDA-MB-468 cells assessed as early apoptotic cells at 1 uM measured after 72 hrs by Annexin V-FITC/propidium iodide staining based flow cytometry (reference value: 3.88%); assay type: functional
HCC1937 = assay: Antiproliferative activity against human HCC1937 cells measured after 7 days by Celltiter-glo assay; assay type: functional, cell-based; conditions: HCC1937, 168 h; outline: as §1
MDA-MB-468 [11] = assay: Induction of apoptosis in human MDA-MB-468 cells assessed as viable cells at 1 uM measured after 72 hrs by Annexin V-FITC/propidium iodide staining based flow cytometry (reference value: 95.2%); assay type: functional; conditions: MDA-MB-468, 72 h, read-out: Activity
SW-620 = assay: Antiproliferative activity against human SW620 cells measured after 7 days by Celltiter-glo assay; assay type: functional, cell-based; conditions: SW-620, 168 h; outline: as §1
Jurkat = assay: Antiproliferative activity against human Jurkat cells measured after 7 days by Celltiter-glo assay; assay type: functional, cell-based; conditions: 168 h; outline: as §1
A549 = assay: Antiproliferative activity against human A549 cells measured after 7 days by Celltiter-glo assay; assay type: functional, cell-based; conditions: A549, 168 h; outline: as §1
Ramos = assay: Antiproliferative activity against human Ramos cells measured after 7 days by Celltiter-glo assay; assay type: functional, cell-based; conditions: 168 h; outline: as §1
MDA-MB-468 [12] = assay: Induction of apoptosis in human MDA-MB-468 cells assessed as necrotic cells at 1 uM measured after 72 hrs by Annexin V-FITC/propidium iodide staining based flow cytometry (reference value: 0.13%); assay type: functional
A2780 [13] = assay: Antiproliferative activity against human A2780 cells measured after 7 days by Celltiter-glo assay; assay type: functional, cell-based; conditions: A2780, 168 h; outline: as §1
MDA-MB-468 [14] = assay: Potency index, ratio of BKM120 IC50 to test compound IC50 for antiproliferative activity against human MDA-MB-468 cells; assay type: functional
MDA-MB-468 [15] = assay: Inhibition of PI3K in human MDA-MB-468 cells assessed as reduction in BRCA2 mRNA level at 1 uM in presence of PARP inhibitor olaparib by Trizol reagent-based RT-PCR analysis; assay type: cell-based; outline: as §3
MDA-MB-468 [16] = assay: Antitumor activity against human MDA-MB-468 cells xenografted in BALB/c mouse assessed as tumor growth inhibition at 27.5 mg/kg, ip administered every 2 days for 34 days and measured at 2 days interval during compound dosing in presence of PARP inhibitor olaparib relative to control; assay type: functional; conditions: MDA-MB-468, ip, read-out: TGI
DU-145 [17] = assay: cells; conditions: Homo sapiens, DU-145, 168 h, read-out: pIC50 (converted)
A2780 [18] = assay: cells; conditions: Homo sapiens, A2780, 168 h, read-out: pIC50 (converted)
MDA-MB-468 [19] = assay: Antitumor activity against human MDA-MB-468 cells xenografted in BALB/c mouse assessed as tumor growth inhibition at 27.5 mg/kg, ip administered every 2 days for 34 days and measured at 2 days interval during compound dosing relative to control; assay type: functional; conditions: MDA-MB-468, ip, read-out: TGI
MDA-MB-468 [20] = assay: Inhibition of PI3K in human MDA-MB-468 cells assessed as reduction in RAD51 foci formation at 1 uM measured after 72 hrs in presence of PARP inhibitor olaparib by DAPI staining based immunofluorescence microscopic analysis; assay type: cell-based; outline: as §2
HCT-116 [21] = assay: cells; conditions: Homo sapiens, HCT-116, 168 h, read-out: pIC50 (converted)
MDA-MB-468 [22] = assay: Induction of apoptosis in human MDA-MB-468 cells assessed as necrotic cells at 1 uM measured after 72 hrs in presence of PARP inhibitor olaparib by Annexin V-FITC/propidium iodide staining based flow cytometry (reference value: 0.13%); assay type: functional

Row | SMILES | IC50 (MDA-MB-231) [nM] | IC50 (MDA-MB-468 [1]) [nM] | IC50 (CAKI-1) [nM] | IC50 (DU-145 [2]) [nM] | inhibition (MDA-MB-468 [3]) | inhibition (MDA-MB-468 [4]) | Activity (MDA-MB-468 [5]) [%] | IC50 (BXPC-3) [nM] | inhibition (MDA-MB-468 [7]) | Activity (MDA-MB-468 [8]) | IC50 (HCT-116 [9]) [nM] | Activity (MDA-MB-468 [10]) [%] | IC50 (HCC1937) [nM] | viability at 1 µM (MDA-MB-468 [11]) [%] | IC50 (SW-620) [nM] | IC50 (Jurkat) [nM] | IC50 (A549) [nM] | IC50 (Ramos) [nM] | Activity (MDA-MB-468 [12]) [%] | IC50 (A2780 [13]) [nM] | further results
1 | Nc1cc(C(F)(F)F)c(-c2nc3c(c(N4CCOCC4)n2)CCN(C(=O)c2cc(Cc4n[nH]c(=O)c5ccccc45)ccc2F)C3)cn1 | 1000 | 977 | 955 | 891 | Active | Active | 21 | 1070 | Active | Active | 871 | 21.9 | 1050 | 55.7 | 2820 | 933 | 537 | 1070 | 1.44 | 398 | Activity (MDA-MB-468 [6]): Active; Ratio IC50 (MDA-MB-468 [14]): >=4
2 | Nc1cc(C(F)(F)F)c(-c2cc(N3CCOCC3)nc(N3CCOCC3)n2)cn1 [BUPARLISIB] | 6030 | 3980 | 2750 | 3800 | Active | Active | 1.82 | 4070 | Active | Active | 3630 | 6.13 | 6310 | 91.9 | 5130 | 1410 | 1700 | 3630 | 0.16 | 417 | inhibition (MDA-MB-468 [15]): Active; inhibition in vivo at 27.5 mg/kg (MDA-MB-468 [16]): 48.4%; IC50 (DU-145 [17]): 1170 nM; IC50 (A2780 [18]): 347 nM; inhibition in vivo at 27.5 mg/kg (MDA-MB-468 [19]): 33.4%; inhibition (MDA-MB-468 [20]): Active; IC50 (HCT-116 [21]): 1230 nM; Activity (MDA-MB-468 [22]): 1.48%
